ChEMBL document CHEMBL2407028, “Discovery of novel oxazolidinedione derivatives as potent and selective mineralocorticoid receptor antagonists” (Bioorg Med Chem Lett, 2013)

How the values were obtained:
Rattus norvegicus [1] = test: Volume of distribution at steady state in rat at 1 mg/kg, iv and 1 mg/lg, po; assay type: ADME, organism-based; parameters: dose 1 mg/kg, route oral; conditions: in vivo
Procedure, shortened: (§1)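 Rats dosed at 1 mg/kg iv (n = 2) or 1 mg/kg po (n = 3), formulated at 1 mg/mL in PEG 200:water (70:30). Blood concentrations measured by LC/MS/MS after protein precipitation with acetonitrile.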

Estrogen receptor beta [2] = target: T1, Estrogen receptor beta (Homo sapiens, UniProt Q92731); test: Agonist activity at estrogen receptor beta (unknown origin) by NH Pro assay
T1 sequence (Q92731 whole entry): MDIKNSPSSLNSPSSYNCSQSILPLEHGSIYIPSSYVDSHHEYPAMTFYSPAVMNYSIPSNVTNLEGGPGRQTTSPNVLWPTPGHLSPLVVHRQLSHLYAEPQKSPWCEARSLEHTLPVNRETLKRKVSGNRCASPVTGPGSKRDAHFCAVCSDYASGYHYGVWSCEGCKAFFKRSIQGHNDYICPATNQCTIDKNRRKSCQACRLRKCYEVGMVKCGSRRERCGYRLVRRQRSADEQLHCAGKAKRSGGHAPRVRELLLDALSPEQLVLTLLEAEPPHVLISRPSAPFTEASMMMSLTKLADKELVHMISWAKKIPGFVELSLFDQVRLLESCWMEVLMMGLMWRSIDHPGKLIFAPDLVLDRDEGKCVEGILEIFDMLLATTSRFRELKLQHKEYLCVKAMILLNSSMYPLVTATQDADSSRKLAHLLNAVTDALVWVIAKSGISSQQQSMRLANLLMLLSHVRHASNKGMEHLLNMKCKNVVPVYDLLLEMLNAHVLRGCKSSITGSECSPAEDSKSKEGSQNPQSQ

Estrogen receptor [3] = target: T2, Estrogen receptor (Homo sapiens, UniProt P03372); test: Agonist activity at estrogen receptor alpha (unknown origin) by NH Pro assay
T2 sequence (P03372 whole entry): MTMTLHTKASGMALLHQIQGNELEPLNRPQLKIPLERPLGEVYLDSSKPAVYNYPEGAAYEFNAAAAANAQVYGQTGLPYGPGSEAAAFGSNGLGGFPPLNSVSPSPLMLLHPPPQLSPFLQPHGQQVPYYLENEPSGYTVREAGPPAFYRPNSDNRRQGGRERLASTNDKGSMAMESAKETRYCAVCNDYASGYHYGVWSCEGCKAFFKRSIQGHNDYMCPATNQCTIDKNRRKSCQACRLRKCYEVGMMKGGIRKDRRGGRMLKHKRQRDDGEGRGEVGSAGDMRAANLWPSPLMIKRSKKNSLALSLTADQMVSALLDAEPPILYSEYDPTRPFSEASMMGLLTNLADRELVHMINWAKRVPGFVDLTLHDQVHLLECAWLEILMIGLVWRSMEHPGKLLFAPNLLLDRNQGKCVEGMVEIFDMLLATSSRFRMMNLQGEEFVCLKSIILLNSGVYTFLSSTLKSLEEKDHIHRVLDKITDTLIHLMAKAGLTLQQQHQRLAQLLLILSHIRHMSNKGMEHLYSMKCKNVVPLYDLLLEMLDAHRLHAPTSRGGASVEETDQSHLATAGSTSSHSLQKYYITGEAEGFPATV

Rattus norvegicus [4] = test: Dose normalized AUC in rat at 1 mg/kg, iv; assay type: ADME, organism-based; parameters: dose 1 mg/kg, route intravenous; conditions: in vivo; procedure, shortened: as §1
Estrogen receptor [5] = target: T2, Estrogen receptor; test: Antagonist activity at estrogen receptor alpha (unknown origin) by NH Pro assay
Glucocorticoid receptor [6] = target: T3, Glucocorticoid receptor (Homo sapiens, UniProt P04150); test: Agonist activity at glucocorticoid receptor (unknown origin) by NH Pro assay
T3 sequence (P04150 whole entry): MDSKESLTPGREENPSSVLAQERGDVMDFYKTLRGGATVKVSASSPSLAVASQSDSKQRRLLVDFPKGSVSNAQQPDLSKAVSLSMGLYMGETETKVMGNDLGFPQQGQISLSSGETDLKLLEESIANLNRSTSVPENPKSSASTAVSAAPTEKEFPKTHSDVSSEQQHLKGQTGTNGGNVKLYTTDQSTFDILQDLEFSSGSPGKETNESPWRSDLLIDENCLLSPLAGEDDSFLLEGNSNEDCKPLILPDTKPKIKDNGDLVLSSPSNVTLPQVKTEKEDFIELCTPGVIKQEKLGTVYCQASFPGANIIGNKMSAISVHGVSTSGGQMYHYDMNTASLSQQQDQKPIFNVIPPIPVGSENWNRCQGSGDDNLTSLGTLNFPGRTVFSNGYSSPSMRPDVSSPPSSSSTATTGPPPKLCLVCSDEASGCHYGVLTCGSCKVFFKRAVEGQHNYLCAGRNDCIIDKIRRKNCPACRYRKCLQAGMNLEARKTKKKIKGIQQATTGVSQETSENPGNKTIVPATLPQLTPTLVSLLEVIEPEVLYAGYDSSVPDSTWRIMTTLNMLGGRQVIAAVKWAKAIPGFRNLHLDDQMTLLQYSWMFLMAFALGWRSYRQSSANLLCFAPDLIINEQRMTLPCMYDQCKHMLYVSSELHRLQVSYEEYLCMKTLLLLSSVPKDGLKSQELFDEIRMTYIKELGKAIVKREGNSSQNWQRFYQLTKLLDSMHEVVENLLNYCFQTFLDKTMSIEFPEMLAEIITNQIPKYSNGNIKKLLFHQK

Glucocorticoid receptor [7] = target: T3, Glucocorticoid receptor; test: Antagonist activity at glucocorticoid receptor (unknown origin) by NH Pro assay
Androgen receptor = target: T4, Androgen receptor (Homo sapiens, UniProt P10275); test: Antagonist activity at androgen receptor (unknown origin) by NH Pro assay
T4 sequence (P10275 whole entry): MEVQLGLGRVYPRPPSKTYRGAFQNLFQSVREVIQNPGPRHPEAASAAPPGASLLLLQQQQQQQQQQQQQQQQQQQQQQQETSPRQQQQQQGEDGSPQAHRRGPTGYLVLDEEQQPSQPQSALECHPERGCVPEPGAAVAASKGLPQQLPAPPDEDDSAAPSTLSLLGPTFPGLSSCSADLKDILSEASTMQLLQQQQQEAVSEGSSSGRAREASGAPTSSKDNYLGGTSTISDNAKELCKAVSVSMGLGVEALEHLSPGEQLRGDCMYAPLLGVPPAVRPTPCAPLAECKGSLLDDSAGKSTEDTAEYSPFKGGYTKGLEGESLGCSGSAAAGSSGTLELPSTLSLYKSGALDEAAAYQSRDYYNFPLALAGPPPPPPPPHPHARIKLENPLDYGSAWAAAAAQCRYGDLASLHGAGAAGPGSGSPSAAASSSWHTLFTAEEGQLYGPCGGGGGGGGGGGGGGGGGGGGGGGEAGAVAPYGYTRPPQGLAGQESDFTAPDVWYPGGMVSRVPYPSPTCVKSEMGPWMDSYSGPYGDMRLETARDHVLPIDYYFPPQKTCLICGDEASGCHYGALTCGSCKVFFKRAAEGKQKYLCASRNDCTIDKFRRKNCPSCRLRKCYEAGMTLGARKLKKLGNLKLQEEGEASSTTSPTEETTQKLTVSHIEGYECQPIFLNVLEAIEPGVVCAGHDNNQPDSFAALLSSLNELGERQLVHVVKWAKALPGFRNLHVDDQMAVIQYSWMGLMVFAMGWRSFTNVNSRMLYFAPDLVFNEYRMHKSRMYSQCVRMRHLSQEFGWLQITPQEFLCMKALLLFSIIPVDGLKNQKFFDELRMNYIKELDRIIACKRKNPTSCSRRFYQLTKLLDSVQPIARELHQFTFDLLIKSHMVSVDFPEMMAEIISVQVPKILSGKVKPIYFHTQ

Estrogen receptor beta [8] = target: T1, Estrogen receptor beta; test: Antagonist activity at estrogen receptor beta (unknown origin) by NH Pro assay

Vdss (Rattus norvegicus [1]) | EC50 (Estrogen receptor beta [2]) | EC50 (Estrogen receptor [3]) | AUC/dose (Rattus norvegicus [4]) | IC50 (Estrogen receptor [5]) | EC50 (Glucocorticoid receptor [6]) | IC50 (Glucocorticoid receptor [7]) | IC50 (Androgen receptor) | IC50 (Estrogen receptor beta [8]) | Structure (SMILES)
7.9 L/kg | > 20 µM | > 20 µM | 0.46 µM·kg·h/mg | 7.3 µM | > 20 µM | 11 µM | > 20 µM | 15 µM | C[C@H](c1ccc(F)cc1)N1C(=O)O[C@](Cc2ccc(F)cc2)(C(=O)NCc2ccc(Cl)c(Cl)c2)C1=O
4.7 L/kg | > 20 µM | > 20 µM | 0.89 µM·kg·h/mg | 17 µM | > 20 µM | > 20 µM | 12 µM | 15 µM | COc1cc(CNC(=O)[C@@]2(Cc3ccccc3)OC(=O)N([C@@H]3CCc4ccccc43)C2=O)cc(OC)c1
